Experimental data from ChEMBL document CHEMBL2169772, “Discovery of (2S)-1-[4-(2-{6-amino-8-[(6-bromo-1,3-benzodioxol-5-yl)sulfanyl]-9H-purin-9-yl}ethyl)piperidin-1-yl]-2-hydroxypropan-1-one (MPC-3100), a purine-based Hsp90 inhibitor” (J Med Chem, 2012).

Columns and labels:
[1] = Tmax in Swiss nude mouse at 10 mg/kg, po by LC-ESI-MS/MS method; format: ADME, organism-based; parameters: dose 10 mg/kg, route oral; conditions: in vivo
Procedure, shortened: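 Mice dosed by oral gavage, vehicle DMA/PEG300/EtOH/H2O (3/40/12/45, v/v/v/v). Blood drawn by cardiac puncture into EDTA plasma. Three or five animals per time point. Plasma precipitated with acetonitrile plus internal standard. Quantified by LC-ESI-MS/MS against a 10–10 000 ng/mL standard curve with QC samples. Noncompartmental analysis.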

[2] = Lipophilicity, log P of the compound; format: physicochemical; conditions: octanol/water
NCI-H69 = assay: Cytotoxicity against human NCI-H69 cells assessed as inhibition of tumor growth incubated for 72 hrs by luminometry; format: functional, cell-based; conditions: NCI-H69, 72 h
Procedure, shortened: (§1)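 Cells seeded at 5000 per well in DMEM with 10% serum and left overnight. Compound added from DMSO dilutions (0.4% DMSO final) for 72 h. After 5 min at room temperature, ATPLite two-step lysis and substrate added, 5 min incubation, then luminescence read. Values are the mean of at least two experiments.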

Heat shock protein HSP90 [3] = molecular target: T1, Heat shock protein HSP90 (Homo sapiens, UniProt P07900+P08238); assay: Inhibition of human HSP90 in DU145 cells assessed as degradation of Akt incubated for 24 hrs by Western blot method; format: cell-based
Procedure, shortened: (§2)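 Cells exposed to a range of concentrations for 24 h. Lysates analyzed by Western blot with Her2-, Hsp70- and Akt-specific antibodies.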

MV4-11 = assay: Cytotoxicity against human MV4-11 cells assessed as inhibition of tumor growth incubated for 72 hrs by luminometry; format: functional, cell-based; conditions: MV4-11, 72 h; procedure, shortened: as §1
[4] = Half life in Swiss nude mouse at 2.5 mg/kg, iv by LC-ESI-MS/MS method; format: ADME, organism-based; parameters: dose 2.5 mg/kg, route intravenous; conditions: in vivo
Procedure, shortened: (§3)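 Intravenous dose in mice, vehicle DMA/PEG300/EtOH/H2O 3/40/12/45. Sampling at 5, 15, 30, 60, 120, 240, 480 and 720 min, three or five animals per time point. Cardiac-puncture EDTA plasma. Acetonitrile protein precipitation with internal standard, then LC-ESI-MS/MS (10–10 000 ng/mL curve). Parameters by noncompartmental fit.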

OVCAR-8 = assay: Cytotoxicity against human OVCAR8 cells assessed as inhibition of tumor growth incubated for 72 hrs by luminometry; format: functional, cell-based; conditions: OVCAR-8, 72 h; procedure, shortened: as §1
Mus musculus [5] = assay: Hepatic clearance in Swiss nude mouse at 2.5 mg/kg, iv by LC-ESI-MS/MS method; format: ADME, organism-based, Liver; parameters: dose 2.5 mg/kg, route intravenous; conditions: in vivo; procedure, shortened: as §3
Heat shock protein HSP90 [6] = molecular target: T1, Heat shock protein HSP90; assay: Inhibition of human HSP90 using BODIPY labelled geldanamycin as substrate by fluorescence polarization assay; format: protein assay
NCI-N87 [7] = assay: Antitumor activity against human NCI-N87 cells xenografted in nude mouse assessed as tumor growth inhibition at 75 mg/kg, po qd for 22 days measured twice a week; format: functional; conditions: NCI-N87, 528 h, read-out: TGI
Procedure, shortened: (§4)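 Female nude mice (Crl:NU-Fox1nu) implanted subcutaneously in the right flank with 5 million NCI-N87 cells. At median tumor volume of roughly >100 mm3, randomized to 5 cohorts of 10. Dosed orally once daily for 22 days with vehicle (40% w/w Captisol) or 50, 75, 125 or 200 mg/kg. Tumor size and body weight measured at least twice weekly.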

Mus musculus [8] = assay: Toxicity in nude mouse xenografted with human NCI-N87 cells assessed as effect on body weight at 200 mg/kg, po qd for 22 days measured twice a week; format: organism-based; parameters: dose 200 mg/kg, route oral; conditions: in vivo, 528 h; procedure, shortened: as §4
[9] = Permeability of the compound after 30 mins by PAMPA; format: ADME; conditions: read-out: permeability
Procedure, shortened: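 Double-sink PAMPA with donor solutions at pH 5.0, 6.2 and 7.4. Filter coated with phospholipid in dodecane. Sandwich incubated 30 min at 37 °C with stirring equivalent to a 40 μm aqueous boundary layer. Permeability calculated from UV spectra at 250–490 nm. Verapamil run as positive control.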

A549 = assay: Cytotoxicity against human A549 cells assessed as inhibition of tumor growth incubated for 72 hrs by luminometry; format: functional, cell-based; conditions: A549, 72 h; procedure, shortened: as §1
Mus musculus [10] = assay: Toxicity in nude mouse xenografted with human NCI-N87 cells assessed as effect on body weight at 125 mg/kg, po qd for 22 days measured twice a week; format: organism-based; parameters: dose 125 mg/kg, route oral; conditions: in vivo, 528 h; procedure, shortened: as §4
BT-474 = assay: Cytotoxicity against human BT474 cells assessed as inhibition of tumor growth incubated for 72 hrs by luminometry; format: functional, cell-based; conditions: BT-474, 72 h; procedure, shortened: as §1
[11] = Metabolic stability in human liver microsomes assessed as percent of residual drug in presence of NADPH incubated for 40 mins by LC-ESI-MS/MS method; format: ADME, Microsome; conditions: liver microsomes, read-out: Stability
Procedure, shortened: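 Test article incubated in duplicate with human liver microsomes (0.5 mg/mL protein) in 100 mM potassium phosphate pH 7.4. Started with 1 mM NADPH. Stopped with acetonitrile at 0, 10, 20 and 40 min. LC-MS/MS peak area at 40 min reported as percent of 0 min. No-NADPH control incubated for 40 min.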

Mus musculus [12] = assay: Inhibition of HSP90 in mouse liver assessed as induction of HSP70 mRNA expression at 100 mg/kg, po after 6 hrs relative to control; format: functional
NCI-N87 [13] = assay: Antitumor activity against human NCI-N87 cells xenografted in po dosed nude mouse assessed as tumor growth inhibition administered as qd for 22 days measured twice a week; format: functional, organism-based; procedure, shortened: as §4
Heat shock protein HSP90 [14] = molecular target: T1, Heat shock protein HSP90; assay: Inhibition of human HSP90 in HCT116 cells assessed as induction of HSP70 incubated for 24 hrs by Western blot method; format: cell-based; conditions: HCT-116; procedure, shortened: as §2

Tmax [1]: 15 min | logP [2]: 3.32 | inhibition (Heat shock protein HSP90 [3]; DU-145): Dose-dependent effect | IC50 (Heat shock protein HSP90 [3]; du-145): 100 nM | half-life [4]: 84 min | CLH (Mus musculus [5]): 19.78 mL/min/kg | IC50 (Heat shock protein HSP90 [6]): 140 nM | Papp at 0.5 h [9]: > 350 ×10⁻⁶ cm/s | remaining at 40 min [11]: 42% | inhibition (Heat shock protein HSP90 [14]): Dose-dependent effect
SMILES: C[C@H](O)C(=O)N1CCC(CCn2c(Sc3cc4c(cc3Br)OCO4)nc3c(N)ncnc32)CC1
IC50 (NCI-H69): 150 nM | IC50 (MV4-11): 250 nM | IC50 (OVCAR-8): 490 nM | inhibition in vivo at 75 mg/kg (NCI-N87 [7]): 62% | Activity (Mus musculus [8]): Non-toxic | IC50 (A549): 770 nM | Activity (Mus musculus [10]): Non-toxic | IC50 (BT-474): 550 nM | fold change (FC) (Mus musculus [12]): 53 | TGI (NCI-N87 [13]): Dose-dependent effect
